Screening results deposited in PubChem BioAssay by several laboratories.
CXCR6 inh: blocks human CXCR6 beta-arrestin recruitment; AID 602244; inhibition, % at 20 µM; CHO-K1 PathHunter CXCR6 beta-arrestin, luminescence; 360,000 tested, 0.36% active; in the data active = inhibition above about 34%, passing the limit was not always enough;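 also: antagonist mode with CXCL16 agonist at 10 nM final; 0% = 10 nM CXCL16 with DMSO and 100% = unstimulated wells without agonist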
Beta2AR agonist: agonists of human beta-2 adrenergic receptor inducing internalization; P07550; Am2.2-beta2AR cells, FAP receptor internalization, flow cytometry; response, % (test concentration not listed); 340,000 tested, 0.43% active; AID 504454;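 active = response above a set limit, near 3 SD of response in nonfluorescent compounds, cut at about 42% in these data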
APJ antagonist: antagonists of human APJ apelin receptor; 330,000 tested, 0.32% active; inhibition, % at 20 µM; P35414; CHO-K1 APJ beta-arrestin complementation, luminescence; AID 2521;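 active = inhibition above about 40% at 20 µM, limit read from the data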;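 also: cells challenged with 10 nM apelin-13 agonist together with compound; plate controls were apelin-13 plus DMSO wells for no effect and DMSO wells lacking apelin-13 for full effect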
Target sequence (P35414 whole entry, looked up): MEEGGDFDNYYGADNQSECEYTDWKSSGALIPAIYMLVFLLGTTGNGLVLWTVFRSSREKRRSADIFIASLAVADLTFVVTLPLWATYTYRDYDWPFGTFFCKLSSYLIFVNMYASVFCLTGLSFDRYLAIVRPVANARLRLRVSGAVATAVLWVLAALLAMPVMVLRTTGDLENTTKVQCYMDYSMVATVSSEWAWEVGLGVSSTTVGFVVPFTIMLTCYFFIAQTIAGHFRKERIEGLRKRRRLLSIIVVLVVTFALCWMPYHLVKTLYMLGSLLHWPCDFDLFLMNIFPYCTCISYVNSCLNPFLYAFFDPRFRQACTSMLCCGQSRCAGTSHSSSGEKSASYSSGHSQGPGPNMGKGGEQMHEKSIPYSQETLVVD
EBI2 antag: antagonists of human EBI2 receptor; inhibition, % at 5 µM; EBI2 beta-arrestin recruitment, luminescence, 7a,25-OHC stimulated; 360,000 tested, 0.81% active; P32249; AID 651636; in the data active = inhibition above about 38%;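 also: enzyme fragment complementation signal reports receptor beta-arrestin coupling in cells; 0% = agonist plus DMSO wells and 100% = wells without agonist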
Target sequence (P32249 whole entry, looked up, the tested form may be a part): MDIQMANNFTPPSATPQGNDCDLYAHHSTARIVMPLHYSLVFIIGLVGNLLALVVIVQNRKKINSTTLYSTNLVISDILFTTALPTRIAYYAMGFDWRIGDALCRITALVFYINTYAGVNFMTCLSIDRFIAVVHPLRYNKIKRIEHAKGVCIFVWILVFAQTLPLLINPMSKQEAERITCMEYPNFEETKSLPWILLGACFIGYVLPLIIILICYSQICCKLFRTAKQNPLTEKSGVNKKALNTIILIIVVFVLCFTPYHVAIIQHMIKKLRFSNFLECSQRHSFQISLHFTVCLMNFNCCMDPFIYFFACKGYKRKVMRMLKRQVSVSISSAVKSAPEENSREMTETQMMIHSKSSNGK
APJ ag: agonists of human APJ apelin receptor; P35414; CHO-K1 APJ PathHunter beta-arrestin, luminescence; 0% DMSO wells, 100% apelin; activation, % at 20 µM; 330,000 tested, 0.11% active;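 active = activation more than six SD over the plate average, tested at 20 µM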;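 also: 0% = DMSO alone and 100% = apelin-13 at 10 nM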
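Assay system – PathHunter CHO-K1 APJ (AGTRL-1) beta-arrestin reporter cells · Compound – one dose, 20 µM compound, 1% DMSO · Timing – compound 90 min 25 °C, reagent 1 h · Measured by – luminescence from split beta-galactosidase complementation, Galacton Star/Emerald II substrate · Measure – beta-arrestin recruitment to APJ as agonist activity, luminescent signal · Benchmarks – DMSO vs Apelin-13 10 nM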
CCR6 antag: antagonists of human CCR6 receptor; CHO-K1 CCR6 PathHunter beta-arrestin, luminescence, CCL20-stimulated; inhibition, % at 20 µM; 340,000 tested, 0.49% active;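 active = compounds whose inhibition of the agonist-driven luminescence signal at 20 µM reaches about 50%, limit read from the data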;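 also: cells stimulated with CCL20 at 14 nM final; plate controls were DMSO with CCL20 for no effect and DMSO without agonist for full effect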
EBI2 conf: confirmation of human EBI2 receptor antagonists; EBI2 beta-arrestin luminescence, 7a,25-OHC antagonism; inhibition, % at 5 µM; shares compounds with EBI2 antag; 2,400 tested, 29% active;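 active = inhibition of at least 50%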
EBI2 ag: activates EBI2, counter-screen for EBI2 antagonists; activation, % at 5 µM; shares compounds with EBI2 antag; 2,400 tested, under 10 active; AID 652000; EBI2-expressing cells, agonist mode, luminescence, 60 min; 0% vehicle, 100% 7α,25-dihydroxycholesterol control;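 active = activation of at least 50%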
bGal counter: beta-galactosidase inhibition counter-screen | purified beta-galactosidase, luminescent Galacton Star, 15 min | shares compounds with EBI2 antag | inhibition, % at 5 µM | AID 652176 | 2,400 tested, 1% active;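 active = replicate-average signal at least 3 plate SD below neutral wells, shown as high inhibition, flagging enzyme-inhibiting false positives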;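 also: 0% = DMSO wells with enzyme and 100% = wells lacking enzyme; higher means stronger loss of beta-gal luminescence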
The depositor's hits bear a star; nt = no result given. A selection: hits, their analogues and other compounds. The true share with any hit is near 1.8%.

SMILES	CXCR6 inh	Beta2AR agonist	APJ antagonist	EBI2 antag	APJ ag	CCR6 antag	EBI2 conf	EBI2 ag	bGal counter
CC(Sc1nnc(-c2cccnc2)o1)C(=O)NC1CCCCC1 (configuration not stated)	2.3	-6.9	2.1	-7.3	-3.8	1.1	nt	nt	nt
CCN(CC)CCCNC(=O)c1cc(-c2ccccc2)c(N2CCCCC2)s1	1.9	35.5	25.3	5.8	-1.4	13.4	nt	nt	nt
CC1(C(=O)Nc2ccc3[nH]ncc3c2)CCN1C(=O)CC(c1ccccc1)c1ccccc1 (configuration not stated)	7.7	nt	nt	47.6*	nt	nt	13.1	-0.4	-11.0
COc1ccccc1N1CCN(C(=O)c2cc(-c3cccs3)on2)CC1	-4.2	4.7	-12.1	67.2*	-1.5	-2.5	51.8*	2.8	11.4
c1ccc(CCNc2ncnc3scc(C4COc5ccccc5O4)c23)cc1 (configuration not stated)	-5.9	30.9	14.2	86.8*	-3.5	3.6	55.3*	1.2	-1.2
O=C(c1ccc2ccccc2c1)N1CCN(c2ccccn2)CC1	8.7	-1.4	0.0	56.5*	-1.9	3.2	42.3	1.0	8.8
O=S1(=O)N[C@H](Cc2ccccc2)COc2cc(N3CCC[C@@H]3CO)ccc21	-7.0	nt	nt	-20.7	nt	nt	nt	nt	nt
CCN(Cc1cc2ccccc2[nH]c1=O)S(=O)(=O)c1ccc(OC)cc1	-8.9	-14.3	0.8	-4.2	2.0	-9.9	nt	nt	nt
Cc1cccc(NC(=O)c2nc[nH]c2C(=O)N2CCN(c3ccccc3)CC2)c1	-2.9	-11.6	-0.8	1.8	-0.2	3.0	nt	nt	nt
COc1ccc(S(=O)(=O)N2CCN(C(=O)c3cc(-c4ccccc4OC)n[nH]3)CC2)cc1	-12.6	1.9	-4.3	62.6*	3.1	5.8	37.8	1.1	6.8
C[C@@H]1CN([C@H](C)CO)C(=O)CCCn2nncc2CO[C@@H]1CN(C)S(=O)(=O)c1cccc(F)c1	3.9	nt	nt	55.9*	nt	nt	27.0	-0.5	5.2
CCOc1ccc(S(=O)(=O)N2CCN(C(=O)c3cc4ccccc4o3)CC2)cc1	0.3	-21.1	-5.3	85.9*	0.0	34.6	56.5*	1.7	9.4
COc1ccc2[nH]c3c(c2c1)CCN1C(=O)C(CC(=O)NCc2ccc(OC)c(OC)c2)C[C@H](C(=O)N2CCCCC2)[C@@]31CCc1ccccc1 (some centres not stated)	1.4	-4.6	nt	8.2	nt	8.0	nt	nt	nt
CN1C=Nc2c(ncn2C2CCC(CO)O2)C1O (configuration not stated)	2.3	nt	nt	2.7	nt	nt	nt	nt	nt
CCOc1ccc(-n2c(=S)sc3c(=O)n(-c4ccccc4)c(SC)nc32)cc1	6.0	-16.0	8.6	0.1	-1.7	18.8	nt	nt	nt
Cc1cc(NC(=O)c2ccc3c(c2)C(=O)N(Cc2ccccc2)C3=O)no1	-2.7	-8.1	3.8	47.2*	-1.2	3.1	19.9	0.2	5.2
CCOC(=O)c1c2ccc(OCC(=O)N/N=C/c3ccc(C)cc3)cc2n2ccccc12	-23.5	-1.4	-68.4	47.7*	5.3	-1.0	37.9	0.9	7.9
Nc1ncnc2c1ncn2[C@@H]1O[C@H](CNC(=O)[C@@H]2CCCN2S(=O)(=O)c2ccc(F)cc2)[C@@H](O)[C@H]1O	0.4	1.7	nt	-3.5	nt	23.3	nt	nt	nt
COc1ccc(OCC(=O)NNC(=O)c2cccs2)cc1	-5.7	2.2	-1.0	-6.5	1.4	-7.4	nt	nt	nt
CCn1c(N2CCN(C(=O)/C=C/c3ccccc3)CC2)nc2ccccc21	1.0	-1.6	4.6	86.4*	-3.2	4.2	56.2*	-1.7	-5.5
CCOc1ccc(NCc2nnc(SCC(=O)Nc3nc(-c4ccccc4)cs3)n2-c2ccccc2)cc1	-8.2	1.9	-4.2	46.1*	-3.6	3.4	23.2	-1.2	-19.2
COc1ccc(N2CCN(C(CNC(=O)C(=O)NCCCO)c3ccco3)CC2)cc1 (configuration not stated)	-10.7	2.0	-15.6	-7.1	-3.8	7.9	nt	nt	nt
O=C(c1ccc(-c2ccccc2)cc1)N1CCN(c2ncccn2)CC1	2.1	-1.1	0.3	49.5*	-7.3	-10.4	33.0	-0.1	1.9
COc1ccccc1-c1ccc2c(c1)O[C@@H](CN(C)C(=O)Nc1cccc(F)c1)[C@H](C)CN([C@H](C)CO)S2(=O)=O	-14.2	nt	nt	44.1*	nt	nt	1.6	2.4	2.0
COc1ccc(C(C)=O)cc1CC(=O)Nc1cccc(S(=O)(=O)N2CCOCC2)c1	-2.0	4.1	24.9	6.4	-2.5	9.3	nt	nt	nt
SMILES	CXCR6 inh	Beta2AR agonist	APJ antagonist	EBI2 antag	APJ ag	CCR6 antag	EBI2 conf	EBI2 ag	bGal counter
CC(C)Sc1nc2sc(-c3ccccc3)cc2c(=O)n1N	-0.2	-6.8	7.2	50.8*	-3.9	21.2	9.0	-0.5	-11.9
Clc1ccc(CN(CC2CCCO2)C(c2cccs2)c2nnnn2C2CCCC2)cc1 (configuration not stated)	9.7	1.8	14.6	49.2*	-1.2	32.0	4.0	-0.7	-12.9
O=C(CSc1ccc(Cl)cc1)N1CCC(c2nc3ccccc3s2)CC1	0.4	-2.6	-30.2	82.5*	-3.1	5.0	66.4*	0.9	-8.3
CCOC(=O)C1CCN(C(=O)c2cc3cc(Cl)ccc3[nH]2)CC1	-5.4	4.4	4.7	88.6*	-5.1	4.9	66.7*	1.8	3.0
CCCS(=O)(=O)N1CCN(C(=O)c2ccc(-c3ccccc3)cc2)CC1	0.0	-4.0	-4.8	73.4*	5.4	-4.8	43.2	0.6	3.2
CC(Sc1nc2cc([N+](=O)[O-])ccc2n1-c1ccc(F)cc1)C(=O)NCc1ccc2c(c1)OCO2 (configuration not stated)	24.2	10.5	15.5	54.2*	0.3	28.9	32.5	-1.6	8.9
COc1ccc(/C=N/n2cnc3c(sc(=S)n3-c3ccccc3)c2=O)cc1	1.7	-18.7	-7.1	50.7*	-4.9	13.5	25.6	-1.6	-12.8
COc1ccc(C2CC(c3ccccc3)=NN2C(=O)COC(=O)c2cc(S(=O)(=O)N3CCOCC3)ccc2F)cc1 (configuration not stated)	4.1	1.3	2.2	54.0*	-1.7	3.8	52.5*	0.3	7.0
COc1ccccc1-c1csc(Nc2ccc(Oc3ccccc3)cc2)n1	1.8	nt	nt	22.8	nt	nt	nt	nt	nt
CC(C)C[C@H]1CNC(=S)N1C[C@H]1CCCN1C[C@H](CC(C)C)N1C[C@H](Cc2ccc(O)cc2)N(CC2CCCCC2)C1=S	11.4	nt	nt	61.1*	nt	nt	7.6	-0.8	-6.7
COc1ccc(C2C(Oc3ccccc3)C(=O)N2c2cc(C)ccc2C)cc1OC (configuration not stated)	-1.6	1.6	14.9	7.1	-1.1	10.1	nt	nt	nt
